Experimental data as given in ChEMBL document CHEMBL4118036, “α-Glucosidase Inhibitors from Salvia circinata” (J Nat Prod, 2017).
Active and inactive are the calls of the source. The rule behind the calls is not given here.

Assays:
[1] = Inhibition of rat intestinal alpha-glucosidase using p-nitrophenyl-alpha-D-glucopyranoside as substrate pretreated for 10 mins followed by substrate addition measured after 30 mins
Procedure, shortened: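 Rat intestinal acetone powder (40 mg/mL in 100 mM PBS, pH 7) as enzyme source. Test agents were dissolved in PBS or MeOH–PBS (1:1), then preincubated with the enzyme for 10 min at 37 °C. p-Nitrophenyl-α-D-glucopyranoside was added (20 mM stock in PBS) and incubated for 30 min at 37 °C. Absorbance read at 405 nm; IC50 derived per earlier reports.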

Mus musculus [2] = experiment: Antihyperglycemic activity in ICR mouse assessed as reduction in postprandial blood glucose levels at 5 mg/kg, ig pretreated for 30 mins followed by oral sucrose challenge measured at 30 mins interval for 120 mins by OSTT; type: functional, organism-based
Rattus norvegicus = species: Rattus norvegicus; experiment: Potency index, ratio of acarbose IC50 to test compound IC50 for rat intestinal alpha-glucosidase
Alpha-glucosidase = molecular target: T1, Alpha-glucosidase (Blautia obeum, UniProt A0A173Z7B1); experiment: Inhibition of recombinant Ruminococcus obeum ATCC 29174 alpha-glucosidase expressed in Escherichia coli BL21(DE3) using p-nitrophenyl-alpha-D-glucopyranoside as substrate pretreated for 10 mins followed by substrate addition measured after 3 hrs; design: species or system Blautia obeum ATCC 29174
T1 sequence (A0A173Z7B1 whole entry): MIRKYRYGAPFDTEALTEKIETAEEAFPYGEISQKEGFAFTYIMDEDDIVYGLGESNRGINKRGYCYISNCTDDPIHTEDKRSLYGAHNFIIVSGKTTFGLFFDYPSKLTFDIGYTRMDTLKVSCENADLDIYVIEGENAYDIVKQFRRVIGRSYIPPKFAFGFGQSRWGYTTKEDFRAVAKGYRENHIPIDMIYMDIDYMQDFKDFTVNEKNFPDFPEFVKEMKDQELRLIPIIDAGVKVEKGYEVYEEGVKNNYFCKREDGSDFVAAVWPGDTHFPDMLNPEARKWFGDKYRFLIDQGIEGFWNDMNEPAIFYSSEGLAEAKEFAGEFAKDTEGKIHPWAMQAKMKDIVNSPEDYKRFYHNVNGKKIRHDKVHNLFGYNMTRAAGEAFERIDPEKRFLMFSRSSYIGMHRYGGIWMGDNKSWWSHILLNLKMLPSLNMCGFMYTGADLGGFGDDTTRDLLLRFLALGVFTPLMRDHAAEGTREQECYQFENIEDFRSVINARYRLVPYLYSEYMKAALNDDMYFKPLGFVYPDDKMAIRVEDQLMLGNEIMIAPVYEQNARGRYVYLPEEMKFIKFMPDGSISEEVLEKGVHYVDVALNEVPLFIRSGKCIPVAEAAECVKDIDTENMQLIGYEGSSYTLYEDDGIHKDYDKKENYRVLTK
Procedure, shortened: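 Enzyme from E. coli BL21-DE3/pET12b grown in LB at 37 °C and induced with 0.5 mM IPTG for 8 h. Cells were sonicated in 50 mM bis-TRIS propane pH 8.0 and the lysate clarified. Enzyme (5.2 mg/mL) was preincubated with test agents for 10 min at 37 °C. pNP-α-glucoside was added (20 mM stock) and incubated for 3 h at 37 °C.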

Mus musculus [3] = experiment: Antihyperglycemic activity in ig dosed ICR mouse assessed as reduction in postprandial blood glucose levels pretreated for 30 mins followed by oral sucrose challenge measured at 30 mins interval for 120 mins by OSTT; type: functional, organism-based

| Compound | IC50 [1] [µM] | further results |
| --- | --- | --- |
| O=c1cc(-c2ccc(O)cc2)oc2cc(O[C@@H]3O[C@H](CO)[C@@H](O)[C@H](O)[C@H]3O)cc(O)c12 [APIGETRIN] | 200 | – |
| C[C@H]1O[C@H](O[C@H]2[C@H](O)[C@@H](O)[C@@H](O[C@H]3[C@H](O)[C@@H](O)C(O)O[C@@H]3CO)O[C@@H]2CO)[C@H](O)[C@@H](O)[C@@H]1N[C@H]1C=C(CO)[C@@H](O)[C@H](O)[C@H]1O (stereo partly specified) [ACARBOSE] | 100 | Activity (Mus musculus [2]): Active |
| COc1cc(-c2cc(=O)c3c(O)c(O)c(OC)cc3o2)ccc1Oc1ccc(-c2cc(=O)c3c(O)c(O)c(OC)cc3o2)cc1OC | 39 | Ratio IC50 (Rattus norvegicus): 2.5 |
| COc1cc2oc(-c3ccc(O)c(O)c3)cc(=O)c2c(O)c1O | 810 | IC50 (Alpha-glucosidase): 60 µM; Activity (Mus musculus [3]): Dose-dependent effect |
| CO[C@@H]1C=C(CC[C@]2(C)[C@H](C)CC[C@@]34COC(=O)C3=C[C@@H](O[C@@H]3O[C@H](CO)[C@@H](O)[C@H](O)[C@H]3O)C[C@@H]42)C(=O)O1 | > 10000 | – |
| C[C@@H]1CC[C@@]23COC(=O)C2=C[C@@H](O[C@@H]2O[C@H](CO)[C@@H](O)[C@H](O)[C@H]2O)C[C@@H]3[C@]1(C)CCC1=CCOC1=O | > 10000 | – |
| C[C@@H]1CC[C@@]23COC(=O)C2=C[C@@H](O[C@@H]2O[C@H](CO)[C@@H](O)[C@H](O)[C@H]2O)C[C@@H]3[C@]1(C)CCc1ccoc1 | 500 | IC50 (Alpha-glucosidase): 400 µM; Activity (Mus musculus [3]): Dose-dependent effect |
| COC1OC(=O)C=C1CC[C@]1(C)[C@H](C)CC[C@@]23COC(=O)C2=C[C@@H](O[C@@H]2O[C@H](CO)[C@@H](O)[C@H](O)[C@H]2O)C[C@@H]31 (stereo partly specified) | > 10000 | – |
| CC(=O)CC[C@]1(C)[C@H](C)CC[C@@]23COC(=O)C2=C[C@@H](O[C@@H]2O[C@H](CO)[C@@H](O)[C@H](O)[C@H]2O)C[C@@H]31 | > 10000 | – |
| COc1ccc(-c2cc(=O)c3c(O)c(O)c(OC)cc3o2)cc1OC | 1800 | – |
